Columns and labels:
[1] = target: T1, Prostaglandin E2 receptor EP1 subtype (Mus musculus, UniProt P35375); test: Displacement of [3H]-PGE2 from mouse EP1 receptor expressed in CHO cells after 20 mins by liquid scintillation counting; type: cell-based
T1 sequence (P35375 whole entry): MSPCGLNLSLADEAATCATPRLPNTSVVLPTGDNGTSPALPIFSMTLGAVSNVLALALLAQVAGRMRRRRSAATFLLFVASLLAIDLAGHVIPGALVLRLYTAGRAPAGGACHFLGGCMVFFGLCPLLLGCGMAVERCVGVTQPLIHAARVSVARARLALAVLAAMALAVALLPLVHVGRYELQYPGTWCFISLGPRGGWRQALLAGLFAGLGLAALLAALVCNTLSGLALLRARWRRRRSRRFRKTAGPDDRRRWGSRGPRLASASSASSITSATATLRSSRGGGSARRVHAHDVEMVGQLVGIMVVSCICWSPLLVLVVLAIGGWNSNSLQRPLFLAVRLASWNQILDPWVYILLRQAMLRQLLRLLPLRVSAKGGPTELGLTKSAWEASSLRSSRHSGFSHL
Procedure, shortened: (§1)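 Membranes from CHO cells stably expressing mEP1, mEP2, mEP3a, mEP4 or mFP were used. The radioligand was 2.5 nM [³H]PGE₂ for EP receptors and 2.5 nM [³H]PGF2α for FP. Buffer was 10 mM KH₂PO₄–KOH pH 6.0 with 1 mM EDTA, 10 mM MgCl₂ and 100 mM NaCl. Incubation was at room temperature, 20 min for mEP1 and 60 min for the others. Samples were filtered on GF/B, washed with phosphate/NaCl pH 6.0, dried 60 min at 60 °C and scintillation counted.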

[2] = target: T2, Prostaglandin D2 receptor (Mus musculus, UniProt P70263); test: Displacement of [3H]-PGD2 from mouse DP receptor expressed in CHO cells after 20 mins by liquid scintillation counting; type: cell-based
T2 sequence (P70263 whole entry): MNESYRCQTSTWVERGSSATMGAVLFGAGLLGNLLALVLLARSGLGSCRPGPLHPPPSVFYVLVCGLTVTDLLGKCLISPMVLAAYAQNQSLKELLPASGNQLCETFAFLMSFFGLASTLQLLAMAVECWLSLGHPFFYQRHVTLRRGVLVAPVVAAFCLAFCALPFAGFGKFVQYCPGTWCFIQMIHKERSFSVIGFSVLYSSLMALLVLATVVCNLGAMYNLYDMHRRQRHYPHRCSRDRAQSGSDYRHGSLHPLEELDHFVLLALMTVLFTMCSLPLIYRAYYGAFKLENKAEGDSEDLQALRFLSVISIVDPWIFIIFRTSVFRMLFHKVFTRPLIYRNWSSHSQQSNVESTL
Procedure, shortened: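 Membranes from CHO cells stably expressing mDP were incubated with 2.5 nM [³H]PGD₂ and compounds at various concentrations. Buffer was 25 mM HEPES–NaOH pH 7.4 with 1 mM EDTA, 5 mM MgCl₂ and 10 mM MnCl₂, for 20 min at room temperature. Samples were filtered on GF/B and washed with Tris–HCl pH 7.4, NaCl, 0.01% BSA. Filters were dried 60 min at 60 °C and read by scintillation counting. Nonspecific binding was set with excess unlabeled PGD₂.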

[3] = target: Prostacyclin receptor (Homo sapiens, UniProt P43119); test: Displacement of [3H]-Iloprost from human IP receptor expressed in CHO cells after 30 mins by liquid scintillation counting; type: cell-based
Chain of Prostacyclin receptor (P43119 whole entry): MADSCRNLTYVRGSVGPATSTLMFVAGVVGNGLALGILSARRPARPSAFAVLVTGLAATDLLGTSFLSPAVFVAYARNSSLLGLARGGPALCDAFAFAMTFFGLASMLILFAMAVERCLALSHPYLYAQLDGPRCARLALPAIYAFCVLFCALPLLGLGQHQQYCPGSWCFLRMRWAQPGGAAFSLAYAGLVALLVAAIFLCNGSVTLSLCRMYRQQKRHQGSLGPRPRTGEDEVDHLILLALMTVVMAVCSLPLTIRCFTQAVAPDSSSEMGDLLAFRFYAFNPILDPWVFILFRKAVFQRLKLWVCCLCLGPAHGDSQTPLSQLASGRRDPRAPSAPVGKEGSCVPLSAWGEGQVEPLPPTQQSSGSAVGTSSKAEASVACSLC
Procedure, shortened: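 Membranes from CHO cells expressing hIP were incubated with 5.0 nM [³H]Iloprost and compounds at various concentrations. Buffer was 50 mM Tris–HCl pH 7.5 with 1 mM EDTA and 10 mM MgCl₂, for 30 min at room temperature. Samples were filtered on GF/B, washed with 10 mM Tris–HCl/100 mM NaCl pH 7.5, dried 60 min at 60 °C and scintillation counted.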

[4] = target: T3, Prostaglandin E2 receptor EP3 subtype (Mus musculus, UniProt P30557); test: Displacement of [3H]-PGE2 from mouse EP3 receptor expressed in CHO cells after 60 mins by liquid scintillation counting; type: cell-based; procedure, shortened: as §1
T3 sequence (P30557 whole entry): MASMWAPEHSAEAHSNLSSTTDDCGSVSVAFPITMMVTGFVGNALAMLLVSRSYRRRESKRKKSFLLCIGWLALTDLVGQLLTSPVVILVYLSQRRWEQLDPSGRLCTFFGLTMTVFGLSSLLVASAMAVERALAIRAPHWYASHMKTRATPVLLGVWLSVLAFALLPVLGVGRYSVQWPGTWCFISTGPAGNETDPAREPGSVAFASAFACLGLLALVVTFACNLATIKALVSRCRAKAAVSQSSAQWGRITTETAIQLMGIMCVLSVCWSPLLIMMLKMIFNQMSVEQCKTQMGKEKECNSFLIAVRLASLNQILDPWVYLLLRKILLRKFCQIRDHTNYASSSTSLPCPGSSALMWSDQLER

[5] = target: Prostaglandin F2-alpha receptor (Mus musculus, UniProt P43117); test: Displacement of [3H]-PGF2-alpha from mouse FP receptor expressed in CHO cells after 60 mins by liquid scintillation counting; type: cell-based; procedure, shortened: as §1
Chain of Prostaglandin F2-alpha receptor (P43117 whole entry): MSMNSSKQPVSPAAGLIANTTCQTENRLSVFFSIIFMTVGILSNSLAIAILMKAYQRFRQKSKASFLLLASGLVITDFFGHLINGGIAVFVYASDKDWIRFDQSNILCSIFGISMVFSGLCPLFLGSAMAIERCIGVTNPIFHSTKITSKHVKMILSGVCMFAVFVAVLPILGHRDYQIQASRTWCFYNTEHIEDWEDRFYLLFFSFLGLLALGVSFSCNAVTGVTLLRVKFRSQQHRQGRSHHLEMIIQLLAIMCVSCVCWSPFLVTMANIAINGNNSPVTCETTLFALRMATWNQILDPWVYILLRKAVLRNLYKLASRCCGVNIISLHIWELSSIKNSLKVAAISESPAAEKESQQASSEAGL

[6] = target: Prostaglandin E2 receptor EP4 subtype (Mus musculus, UniProt P32240); test: Displacement of [3H]-PGE2 from mouse EP4 receptor expressed in CHO cells after 60 mins by liquid scintillation counting; type: cell-based; procedure, shortened: as §1
Chain of Prostaglandin E2 receptor EP4 subtype (P32240 whole entry): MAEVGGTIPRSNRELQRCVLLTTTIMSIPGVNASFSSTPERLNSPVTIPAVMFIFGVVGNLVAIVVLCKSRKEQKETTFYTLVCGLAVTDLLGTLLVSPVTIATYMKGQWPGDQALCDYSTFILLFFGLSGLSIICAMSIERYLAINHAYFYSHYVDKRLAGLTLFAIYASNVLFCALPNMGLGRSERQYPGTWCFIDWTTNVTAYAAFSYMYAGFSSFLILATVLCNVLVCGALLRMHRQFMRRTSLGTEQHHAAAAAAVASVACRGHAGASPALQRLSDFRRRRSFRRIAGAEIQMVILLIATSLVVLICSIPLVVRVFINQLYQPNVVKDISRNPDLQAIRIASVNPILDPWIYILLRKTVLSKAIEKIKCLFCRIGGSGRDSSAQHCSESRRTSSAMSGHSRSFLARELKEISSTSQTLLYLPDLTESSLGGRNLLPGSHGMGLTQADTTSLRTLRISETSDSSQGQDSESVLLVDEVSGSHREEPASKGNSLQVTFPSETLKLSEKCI

[7] = target: T4, Thromboxane A2 receptor (Homo sapiens, UniProt P21731); test: Displacement of [3H]-SQ29548 from human TP receptor expressed in CHO cells after 30 mins by liquid scintillation counting; type: cell-based
T4 sequence (P21731 whole entry): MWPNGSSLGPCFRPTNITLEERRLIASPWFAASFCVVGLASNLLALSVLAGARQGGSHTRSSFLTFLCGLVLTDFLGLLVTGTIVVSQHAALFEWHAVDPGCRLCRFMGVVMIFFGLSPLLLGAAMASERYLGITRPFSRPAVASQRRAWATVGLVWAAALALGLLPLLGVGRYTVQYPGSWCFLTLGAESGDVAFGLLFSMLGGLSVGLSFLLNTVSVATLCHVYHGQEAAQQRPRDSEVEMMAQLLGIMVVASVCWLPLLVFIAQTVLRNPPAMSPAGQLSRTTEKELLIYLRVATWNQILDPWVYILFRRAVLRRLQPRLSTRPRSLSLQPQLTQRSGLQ
Procedure, shortened: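 Membranes from CHO cells expressing hTP were incubated with 5.0 nM [³H]-SQ29548 and compounds at various concentrations. Buffer was 10 mM Tris–HCl pH 7.5 with 100 mM NaCl, for 30 min at room temperature. Samples were filtered on GF/B, washed with the same buffer, dried 60 min at 60 °C and scintillation counted. Nonspecific binding was set with excess unlabeled SQ29548.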

[8] = target: Prostaglandin E2 receptor EP2 subtype (Mus musculus, UniProt Q62053); test: Displacement of [3H]-PGE2 from mouse EP2 receptor expressed in CHO cells after 60 mins by liquid scintillation counting; type: cell-based; procedure, shortened: as §1
Chain of Prostaglandin E2 receptor EP2 subtype (Q62053 whole entry): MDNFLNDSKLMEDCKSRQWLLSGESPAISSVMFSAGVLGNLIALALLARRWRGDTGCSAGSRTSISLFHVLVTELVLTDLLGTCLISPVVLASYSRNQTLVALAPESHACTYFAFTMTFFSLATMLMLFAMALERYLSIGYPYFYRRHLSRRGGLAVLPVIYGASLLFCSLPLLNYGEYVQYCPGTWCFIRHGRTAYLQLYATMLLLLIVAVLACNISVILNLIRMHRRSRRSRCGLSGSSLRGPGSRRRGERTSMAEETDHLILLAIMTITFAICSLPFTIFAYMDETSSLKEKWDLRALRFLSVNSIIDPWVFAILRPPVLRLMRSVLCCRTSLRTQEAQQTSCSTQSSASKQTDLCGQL

[9] = target: T2, Prostaglandin D2 receptor; test: Antagonist activity at mouse DP receptor expressed in CHO cells assessed as inhibition of PGD2-induced cAMP accumulation after 10 mins by enzyme immunoassay in the presence of 0.1% BSA; type: functional, cell-based
Procedure, shortened: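 CHO cells stably expressing mDP were seeded at 1 × 10⁵ cells/well and grown 2 days. They were preincubated about 10 min at 37 °C in MEM with Diclofenac, then given assay medium (MEM, 0.1% BSA, 1 mM IBMX, Diclofenac). Test compound at various concentrations plus 10 nM PGD₂ was added for 10 min at 37 °C. The reaction was stopped with ice-cold 10% TCA and TCA was extracted. cAMP was measured by EIA. IC50 came from cAMP relative to the PGD₂-only maximum.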

| SMILES | Ki [1] | Ki [2] | Ki [3] | Ki [4] | Ki [5] | Ki [6] | Ki [7] | Ki [8] | IC50 [9] |
| --- | --- | --- | --- | --- | --- | --- | --- | --- | --- |
| Cc1c(CC(=O)O)c2ccccc2n1C(=O)c1ccc(OC[C@@H]2CN(C)c3ccccc3O2)cc1 | > 10000 nM | 7.7 nM | 200 nM | 1700 nM | 2100 nM | > 10000 nM | > 10000 nM | 210 nM |  |
| Cc1ccc2c(c1)c(CC(=O)O)c(C)n2C(=O)c1ccc(OC[C@@H]2CN(C)c3ccccc3O2)cc1 | 5200 nM | 28 nM | 1100 nM | 2800 nM | 1700 nM | 3600 nM | > 10000 nM | 340 nM | 4.3 nM |
| Cc1c(CC(=O)O)c2cc(Cl)ccc2n1C(=O)c1ccc(OC[C@@H]2CN(C)c3ccccc3O2)cc1 | > 10000 nM | 29 nM | 49 nM | > 10000 nM | 2200 nM | > 10000 nM |  | 330 nM | 3.1 nM |
| Cc1c(CC(=O)O)c2cc(F)ccc2n1C(=O)c1ccc(OC[C@@H]2CN(C)c3ccccc3O2)cc1 | > 10000 nM | 5.7 nM | 320 nM | 1900 nM | 1700 nM | > 10000 nM | > 10000 nM | 250 nM | 1.8 nM |
| COc1ccc2c(c1)c(CC(=O)O)c(C)n2C(=O)c1ccc(OC[C@@H]2CN(C)c3ccccc3O2)cc1 | > 10000 nM | 9.9 nM | 1000 nM | 2500 nM |  | 3000 nM |  | 310 nM |  |
| Cc1c(CC(=O)O)c2ccccc2n1C(=O)c1ccc(OC[C@@H]2CN(C)c3ccccc3O2)cc1F |  | 3.8 nM | 110 nM |  |  |  |  |  | 2.5 nM |
| Cc1cc(C(=O)n2c(C)c(CC(=O)O)c3ccccc32)ccc1OC[C@@H]1CN(C)c2ccccc2O1 |  | 140 nM | 72 nM |  |  |  |  |  |  |
| Cc1c(CC(=O)O)c2ccccc2n1C(=O)c1ccc(OC[C@@H]2CN(C)c3ccccc3O2)c(Cl)c1 |  | 380 nM | 91 nM |  |  |  |  |  |  |
| Cc1c(CC(=O)O)c2ccccc2n1C(=O)c1ccc(OC[C@@H]2CN(C)c3ccccc3O2)c(F)c1 |  | 240 nM | 210 nM |  |  |  |  |  |  |
| COc1cc(C(=O)n2c(C)c(CC(=O)O)c3ccccc32)ccc1OC[C@@H]1CN(C)c2ccccc2O1 |  | 340 nM | 430 nM |  |  |  |  |  |  |
| Cc1c(OC[C@@H]2CN(C)c3ccccc3O2)ccc(C(=O)n2c(C)c(CC(=O)O)c3ccccc32)c1C |  | 380 nM | 98 nM |  |  |  |  |  |  |
| Cc1cc(C(=O)n2c(C)c(CC(=O)O)c3ccccc32)c(C)cc1OC[C@@H]1CN(C)c2ccccc2O1 |  | 360 nM | 94 nM |  |  |  |  |  |  |
| Cc1cc(OC[C@@H]2CN(C)c3ccccc3O2)ccc1C(=O)n1c(C)c(CC(=O)O)c2cc(F)ccc21 |  | 2.7 nM | 130 nM |  |  |  |  |  | 3.2 nM |
| Cc1c(CC(=O)O)c2cc(F)ccc2n1C(=O)c1ccc(OC[C@@H]2CN(C)c3ccccc3O2)cc1F |  | 3.8 nM | 320 nM |  |  |  |  |  | 0.7 nM |
| Cc1cc(C(=O)n2c(C)c(CC(=O)O)c3cc(F)ccc32)ccc1OC[C@@H]1CN(C)c2ccccc2O1 |  | 59 nM | 160 nM |  |  |  |  |  | 42 nM |
| COc1cc(C(=O)n2c(C)c(CC(=O)O)c3cc(F)ccc32)ccc1OC[C@@H]1CN(C)c2ccccc2O1 |  |  | 1500 nM |  |  |  |  |  | 68 nM |
| Cc1c(OC[C@@H]2CN(C)c3ccccc3O2)ccc(C(=O)n2c(C)c(CC(=O)O)c3cc(F)ccc32)c1C |  |  | 230 nM |  |  |  |  |  | 32 nM |
| Cc1cc(C(=O)n2c(C)c(CC(=O)O)c3cc(F)ccc32)c(C)cc1OC[C@@H]1CN(C)c2ccccc2O1 |  | 14 nM | 93 nM |  |  |  |  |  | 2.8 nM |
| Cc1cc(OC[C@@H]2COc3ccccc3O2)ccc1C(=O)n1c(C)c(CC(=O)O)c2ccccc21 |  | 22 nM | 570 nM |  |  |  |  |  | 3.8 nM |
| Cc1cc(OC[C@@H]2COc3ccccc32)ccc1C(=O)n1c(C)c(CC(=O)O)c2ccccc21 |  | 43 nM | 2100 nM |  |  |  |  |  | 72 nM |
| Cc1cc(OC[C@@H]2Cc3ccccc3O2)ccc1C(=O)n1c(C)c(CC(=O)O)c2ccccc21 |  | 7.1 nM | 280 nM |  |  |  |  |  | 7 nM |
| Cc1cc(OCC2Oc3ccccc3O2)ccc1C(=O)n1c(C)c(CC(=O)O)c2ccccc21 |  |  | 3000 nM |  |  |  |  |  | 43 nM |
| Cc1cc(OCC2Cc3ccccc3N2C)ccc1C(=O)n1c(C)c(CC(=O)O)c2ccccc21 (stereo not given) |  |  | > 10000 nM |  |  |  |  |  | 6.2 nM |
| CCN1c2ccccc2CC1COc1ccc(C(=O)n2c(C)c(CC(=O)O)c3ccccc32)c(C)c1 (stereo not given) |  | 22 nM | 5100 nM |  |  |  |  |  | 3.1 nM |
| Cc1cc(OC[C@@H]2COc3ccc(F)cc32)ccc1C(=O)n1c(C)c(CC(=O)O)c2ccccc21 |  | 5.4 nM | 520 nM |  |  |  |  |  | 1.8 nM |
| COc1ccc2c(c1)c(CC(=O)O)c(C)n2C(=O)c1ccc(Cl)cc1 [INDOMETHACIN] | > 10000 nM | > 10000 nM |  | > 10000 nM |  | > 10000 nM |  | > 10000 nM |  |

From ChEMBL document CHEMBL1811829, “Discovery of selective indole-based prostaglandin D₂ receptor antagonist” (Bioorg Med Chem, 2011)
